The source made the active and inactive calls.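 How the source made its calls, unless noted: active means inhibition above 20% together with a positive visual image hit; inconclusive means visual image hit but inhibition not above 20%; inactive means no visual image hit.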
Columns and labels:
[1] = inhibitors of TNFa-induced NFkB p65 translocation, primary screen, imaging, HUVEC, MLSMR starter and 10KST1 sets (AID 438); conditions: HUVEC TNFa-induced p65 nuclear translocation; cell count: measured here: nuclei count (cytotoxicity indicator), at 2.08 µM; inhibition: at 2 µM, stronger effect = higher value, 0% TNFa-plus-vehicle, 100% no-TNFa wells;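 further: compound added about 3h40 before a 20 min TNFalpha stimulation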;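 on inhibition: signal is the nuclear over cytoplasmic p65 intensity ratio per well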
[2] = inhibitors of mutant huntingtin aggregation, primary screen, imaging, exon1htt(103Q)mCFP cells, high-content imaging (AID 483;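 active means visual image review flags a hit and inhibition of aggregation exceeds 20%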;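 further: compound exposure lasted 3 days before fixation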;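 on nuclei count: percent of the per-plate median nuclei count of sample wells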); conditions: exon1htt(103Q)mCFP cell line, aggregate imaging, at 2 µM; inhibition of aggregation: stronger effect = higher value; nuclei count: measured here: cell count, toxicity
[3] = inhibitors of E-selectin induction by TNFa, primary screen, imaging, HUVEC, immunofluorescence, MLSMR starter and 10KST1 sets (AID 487;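 active means visually confirmed hit in the image check and inhibition above 20%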;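 on inhibition: signal is fraction of cell area covered by stained E-selectin grains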;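 on nuclei count: 100% = median nuclei count of all wells on the same plate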); conditions: HUVEC TNFalpha-induced E-selectin immunofluorescence imaging, at 2 µM; inhibition: stronger effect = higher value; nuclei count: measured here: cell number, toxicity
[4] = target: Voltage-gated potassium channel subunit beta-2 (Rattus norvegicus) (UniProt P62483); assay: KvBeta enzyme negative modulators, primary screen, biochemical, NADPH fluorescence (AID 622;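 active means fluorescence slope higher than the sample average by over 3 SD, cut at about -0.22 in these data, passing the limit was not always enough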;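 further: slope of raw intensity against log time taken from 70 to 1610 s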); conditions: recombinant KvBeta, 4-cyanobenzaldehyde reduction, at 10 µM, stronger effect = higher value
[5] = target: Voltage-gated potassium channel subunit beta-2 (Rattus norvegicus) (UniProt P62483); assay: KvBeta positive modulators, primary screen, biochemical, NADPH fluorescence (AID 623;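 active means NADPH fluorescence slope more negative than the mean of all samples by about 3 SD, 99.7% confidence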;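 further: fluorescence intensity change per second fitted from 20 to 320 s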); conditions: Recombinant KvBeta, NADPH fluorescence decrease slope, 10 min; at 10 µM; stronger effect = lower value
[6] = target: Muscarinic acetylcholine receptor M4 (Homo sapiens) (UniProt P08173); assay: compounds altering M4/GIRK thallium flux, either direction, primary screen, M4 allosteric agonist project, cell-based, HEK293 M4/GIRK, BTC-AM (AID 625;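 active means fluorescence slope after compound addition differing from the mean of all tested samples at 99.7% confidence, mostly higher but some lower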;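 further: thallium influx through GIRK channels coupled to M4 in HEK293 cells with BTC-AM dye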); conditions: at 10 µM, actives lie on both sides
Procedure, shortened: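 Assay system: HEK293 cells with M4 receptor and GIRK channels / Controls: carbachol and DMSO controls / Schedule: 1 h dye loading, 2 min kinetic read / Technique: kinetic fluorescence with BTC-AM dye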

[7] = inhibitors of Sendai virus-induced IRF3 signaling, primary screen, TLR/RLR signaling modifier project, cell-based, Sendai virus stimulus, luciferase, 10K MLSCN set (AID 602276;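 active means inhibition at or above 50% at 10 µM; inactive means inhibition below 50%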;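 further: firefly luciferase from ISG56 promoter only with Renilla not read in this screen; 0% = Sendai virus plus DMSO and 100% = medium plus DMSO without virus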); conditions: HEK293 RL24 IRF3 luciferase reporter, at 10 µM, stronger effect = higher value
[8] = inhibitors of poly I:C-induced TLR3 signaling, primary screen, cell-based, poly I:C stimulus, luciferase, 10K MLSCN set (AID 602277;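 active means inhibition of the reporter signal at or above 50%; inactive means inhibition below 50%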); conditions: HEK293-TLR3 RL24 IRF3 luciferase reporter, at 10 µM, stronger effect = higher value

Sequence of Muscarinic acetylcholine receptor M4 (Homo sapiens) (P08173 whole entry, looked up): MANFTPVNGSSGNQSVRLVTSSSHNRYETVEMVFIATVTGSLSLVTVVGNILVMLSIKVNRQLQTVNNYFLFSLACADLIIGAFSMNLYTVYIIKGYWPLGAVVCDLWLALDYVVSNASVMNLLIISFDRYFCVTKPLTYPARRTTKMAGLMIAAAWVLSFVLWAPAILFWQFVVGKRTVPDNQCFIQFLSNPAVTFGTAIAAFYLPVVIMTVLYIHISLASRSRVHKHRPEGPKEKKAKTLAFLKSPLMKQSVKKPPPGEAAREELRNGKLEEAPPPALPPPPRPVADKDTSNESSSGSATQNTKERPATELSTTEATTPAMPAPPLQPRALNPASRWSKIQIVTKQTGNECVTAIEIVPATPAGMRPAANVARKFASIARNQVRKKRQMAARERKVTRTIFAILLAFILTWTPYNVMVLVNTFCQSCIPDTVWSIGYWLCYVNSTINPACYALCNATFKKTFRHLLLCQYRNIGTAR
Sequence of Voltage-gated potassium channel subunit beta-2 (Rattus norvegicus) (P62483 whole entry, looked up): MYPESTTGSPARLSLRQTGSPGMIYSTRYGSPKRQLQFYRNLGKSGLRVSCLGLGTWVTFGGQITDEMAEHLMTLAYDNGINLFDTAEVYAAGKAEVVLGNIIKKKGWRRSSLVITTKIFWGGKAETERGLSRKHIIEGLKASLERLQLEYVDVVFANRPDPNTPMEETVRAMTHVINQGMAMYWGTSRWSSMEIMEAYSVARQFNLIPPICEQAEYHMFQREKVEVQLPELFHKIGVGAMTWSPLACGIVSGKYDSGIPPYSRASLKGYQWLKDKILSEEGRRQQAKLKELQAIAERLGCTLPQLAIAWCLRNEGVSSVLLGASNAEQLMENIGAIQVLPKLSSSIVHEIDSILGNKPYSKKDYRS

Compound | cell count [1] | inhibition [1] | inhibition of aggregation [2] | nuclei count [2] [%] | inhibition [3] | nuclei count [3] [%] | fluorescence slope [4] | NADPH fluorescence slope [5] | fluorescence slope [6] | inhibition [7] | inhibition [8]
CCCCOC(=O)Nc1nc2ccc(OC)cc2s1 | 743 | -10.1% (inactive) | 7.1% (inactive) | 100 | -29.1% (inactive) | 108 | -0.324 (inactive) | -5.1e-05 (inactive) | 0.00658 (inactive) | -0.307% (inactive) | -118% (inactive)
COc1ccc(-n2ncc3c(NCc4ccccn4)ncnc32)cc1 | 463 | -1.9% (inactive) | 7.6% (inactive) | 94 | 14.4% (inactive) | 102 | -0.541 (inactive) | -4e-05 (inactive) | 0.0051 (inactive) | -12.7% (inactive) | -61.6% (inactive)
O=C(Cn1nc(C(F)(F)F)c2c1CCCC2)NCCN1CCOCC1 | 584 | -6.8% (inactive) | -26.7% (inactive) | 103 | -8.6% (inactive) | 93.4 | -0.516 (inactive) | -0.00011 (inactive) | 0.00274 (inactive) | 17.5% (inactive) | 25.2% (inactive)
CCOC(=O)c1cc2sccc2n1CC(=O)Nc1ccc(OC)cc1OC | 550 | -28.2% (inactive) | 2.8% (inactive) | 96.6 | -22.6% (inactive) | 107 | -0.542 (inactive) | 5.3e-06 (inactive) | 0.00418 (inactive) | 19% (inactive) | 32.5% (inactive)
CCOc1cc(C2C(C(=O)OC(C)C)=C(C)N=C3SCCC(=O)N32)ccc1OC(C)=O (stereo not drawn) | 284 | 5.8% (inactive) | 8.8% (inactive) | 105 | 1.9% (inactive) | 105 | -0.42 (inactive) | -0.000412 (inactive) | 0.00512 (inactive) | 11.7% (inactive) | 24% (inactive)
Nc1nc2ccccc2n1/N=C/c1ccc(Br)cc1 | 334 | -2.9% (inactive) | -2.4% (inactive) | 87.2 | 12.6% (inactive) | 92.2 | -0.47 (inactive) | -3.8e-05 (inactive) | 0.00585 (inactive) | -55% (inactive) | -127% (inactive)
CCC(C)C(NC(=O)C1CCC(C)CC1)C(=O)NCc1cccnc1 (stereo not drawn) | 320 | -13.1% (inactive) | 1.5% (inactive) | 103 | 22.9% (inactive) | 102 | -0.325 (inactive) | -5.6e-05 (inactive) | 0.00576 (inactive) | 12.4% (inactive) | 4.61% (inactive)
COc1ccccc1-n1c(C)nnc1SCC(N)=O | 382 | 6.2% (inactive) | 7.3% (inactive) | 100 | -49.7% (inactive) | 103 | -0.521 (inactive) | -1.4e-05 (inactive) | 0.00439 (inactive) | 17.4% (inactive) | 22.3% (inactive)
CCN(CCCNC(=O)c1cn(CC)c2ccc(S(=O)(=O)N(C)C)cc2c1=O)c1cccc(C)c1 | 587 | -12.9% (inactive) | 23.2% (inactive) | 106 | -62.7% (inactive) | 116 | -0.475 (inactive) | 8.6e-05 (inactive) | 0.00589 (inactive) | 5.55% (inactive) | 3.96% (inactive)
CCOC(=O)Nc1cc(OCC)c(NC(=O)C2CC2)cc1OCC | 589 | -12.9% (inactive) | -15% (inactive) | 117 | -52.7% (inactive) | 119 | -0.439 (inactive) | -4.7e-05 (inactive) | 0.00711 (inactive) | 3.59% (inactive) | 11.8% (inactive)
COc1ccc(CNc2nc(SCC(=O)NCc3ccco3)nc3ccccc23)cc1 | 705 | 0.9% (inactive) | -24.8% (inactive) | 104 | -50.5% (inactive) | 99.3 | -0.484 (inactive) | 9.7e-05 (inactive) | 0.00602 (inactive) | -0.825% (inactive) | 2.94% (inactive)
Cn1nnnc1SCC(=O)NCc1ccco1 | 467 | 4.6% (inactive) | -7.3% (inactive) | 133 | -60.2% (inactive) | 172 | -0.443 (inactive) | 0.000107 (inactive) | 0.00818 (inactive) | -10.5% (inactive) | -15.1% (inactive)
Cc1nc(C)c(C(=O)Nc2ccc(Oc3ccccc3)cc2)o1 | 405 | 0.6% (inactive) | -26.8% (inactive) | 105 | -128% (inactive) | 119 | -0.306 (inactive) | -2.3e-05 (inactive) | 0.00832 (inactive) | -20.2% (inactive) | -128% (inactive)
N#CC1=C(N)Oc2n[nH]c(-c3ccncc3)c2C1c1ccsc1 (stereo not drawn) | 387 | -1.5% (inactive) | -10.3% (inactive) | 109 | 35.9% (inactive) | 98.6 | -0.546 (inactive) | 1.9e-05 (inactive) | 0.00579 (inactive) | -2.51% (inactive) | -6.52% (inactive)
Cc1ccc(NC(=O)CSc2nnc(CCCCCNC(=O)OC(C)(C)C)o2)c(C)c1 | 630 | -9.5% (inactive) | 28.5% (inactive) | 94.7 | -28.9% (inactive) | 102 | -0.546 (inactive) | -4e-05 (inactive) | 0.00541 (inactive) | 14.7% (inactive) | 12.1% (inactive)
COc1cccc(-n2nnc3c(=O)n(Cc4cccc(F)c4)cnc32)c1 | 421 | -1.7% (inactive) | -11.5% (inactive) | 127 | -3.7% (inactive) | 117 | -0.304 (inactive) | -7e-06 (inactive) | 0.00737 (inactive) | -8.19% (inactive) | -14% (inactive)
Cc1cc(C)c2c(N)c(C(=O)N3CCN(c4ncccn4)CC3)sc2n1 | 663 | -9.1% (inactive) | 5.1% (inactive) | 69.4 | -10.2% (inactive) | 101 | -0.559 (inactive) | -1.8e-05 (inactive) | 0.00421 (inactive) | -3.01% (inactive) | -25.1% (inactive)
Cc1cc(SCC(N)=O)nc(SCC(=O)c2ccccc2)n1 | 584 | -3.3% (inactive) | -8.2% (inactive) | 105 | 16.8% (inactive) | 91.6 | -0.585 (inactive) | -5.2e-05 (inactive) | 0.00307 (inactive) | 10.5% (inactive) | 21% (inactive)
O=S(=O)(NCCSc1ccccc1)c1cccs1 | 652 | -6.3% (inactive) | -14.5% (inactive) | 103 | -12.2% (inactive) | 104 | -0.208 (inactive) | -2e-05 (inactive) | 0.00557 (inactive) | 5.83% (inactive) | 11.1% (inactive)
COC(=O)c1c(NC(=O)c2ccc(S(=O)(=O)N3CCOCC3)cc2)sc2c1CCN(C)C2 | 296 | -9.1% (inactive) | 3% (inactive) | 117 | -25.5% (inactive) | 114 | -0.483 (inactive) | -5.3e-05 (inactive) | 0.0054 (inactive) | -9.85% (inactive) | 15.9% (inactive)
Cc1cc(NS(=O)(=O)c2ccc(NC(=O)C(C)N3C(=O)c4ccccc4C3=O)cc2)nc(C)n1 (stereo not drawn) | 257 | -2.1% (inactive) | 4.6% (inactive) | 98.5 | -11.1% (inactive) | 90.8 | -0.557 (inactive) | -5.8e-05 (inactive) | 0.00257 (inactive) | 14.9% (inactive) | 18.8% (inactive)
CCN1CCN(C(=O)c2ccc3c(=O)n(CCC4=CCCCC4)c(=O)[nH]c3c2)CC1 | 465 | 3.4% (inactive) | -14% (inactive) | 95.8 | -29.3% (inactive) | 114 | -0.576 (inactive) | -7.8e-05 (inactive) | 0.00535 (inactive) | -36.8% (inactive) | -73.5% (inactive)
Cn1c(=O)c2c(nc(SCC(=O)NCc3ccc4c(c3)OCO4)n2Cc2ccccc2)n(C)c1=O | 641 | -14.8% (inactive) | 10.5% (inactive) | 104 | -33% (inactive) | 115 | -0.473 (inactive) | -3.8e-05 (inactive) | 0.0042 (inactive) | 12.6% (inactive) | 11.8% (inactive)
CCOc1ccc(S(=O)(=O)Nc2ccccc2C(=O)Nc2ccccc2N2CCOCC2)cc1 | 322 | -2.1% (inactive) | 17.2% (inactive) | 94.9 | -24.9% (inactive) | 106 | -0.522 (inactive) | -3.2e-05 (inactive) | 0.00582 (inactive) | 11.5% (inactive) | 25.7% (inactive)
Cc1ccccc1NC(=O)c1ccc(NC(=O)c2ccco2)cc1 | 423 | -1% (inactive) | 10.9% (inactive) | 116 | -30.5% (inactive) | 113 | -0.462 (inactive) | -2.6e-05 (inactive) | 0.00647 (inactive) | -7.81% (inactive) | -35.1% (inactive)
CCCc1ccc(C(C)NC(=O)c2cnccn2)cc1 (stereo not drawn) | 375 | 0.4% (inactive) | -9.4% (inactive) | 107 | 32.8% (inactive) | 106 | -0.484 (inactive) | -1.5e-05 (inactive) | 0.00486 (inactive) | 15.6% (inactive) | -1.82% (inactive)
O=C(CN(c1ccccc1)S(=O)(=O)c1ccccc1)N1CCN(Cc2ccc3c(c2)OCO3)CC1 | 372 | 4% (inactive) | -11.3% (inactive) | 122 | -23.4% (inactive) | 116 | -0.528 (inactive) | -3.2e-05 (inactive) | 0.00412 (inactive) | 13.6% (inactive) | 21.8% (inactive)
COc1ccccc1NC(=O)N1CCCC1C(=O)NC1CCCCC1 (stereo not drawn) | 582 | 0.4% (inactive) | 9% (inactive) | 92.5 | -19.7% (inactive) | 121 | -0.227 (inactive) | -2.2e-05 (inactive) | 0.00721 (inactive) | 15.6% (inactive) | 11.1% (inactive)

Reference: PubChem BioAssay
